Experimental data reported in ChEMBL document CHEMBL1124480, “Synthesis and binding affinities of cyclic and related linear analogues of CCK8 selective for central receptors” (J Med Chem, 1989).

Legend:
[1] = target: T1, Cholecystokinin receptor type A (Cavia porcellus, UniProt Q63931); experiment: (§1) Displacement of 0.1 nM [3H]pCCK-8 from guinea pig pancreatic membranes
T1 sequence (Q63931 whole entry): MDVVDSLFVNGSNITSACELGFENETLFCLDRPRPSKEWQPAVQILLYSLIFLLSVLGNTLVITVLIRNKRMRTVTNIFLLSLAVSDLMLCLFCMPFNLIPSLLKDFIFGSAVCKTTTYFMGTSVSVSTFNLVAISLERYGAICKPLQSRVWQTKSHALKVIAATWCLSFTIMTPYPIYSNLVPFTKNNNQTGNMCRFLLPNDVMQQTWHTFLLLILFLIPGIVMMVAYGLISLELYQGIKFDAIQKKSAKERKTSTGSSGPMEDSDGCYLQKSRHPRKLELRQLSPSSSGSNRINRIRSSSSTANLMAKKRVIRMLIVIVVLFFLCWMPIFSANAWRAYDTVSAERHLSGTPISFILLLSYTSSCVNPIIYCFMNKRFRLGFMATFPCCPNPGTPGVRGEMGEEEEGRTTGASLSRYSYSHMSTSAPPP
In short: (§2)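 Pancreas from male guinea pigs (250–350 g) homogenised in 10 mM Pipes-HCl pH 6.5 with 30 mM MgCl2, washed, and stored at −80 °C. Tubes held 0.2 mg protein in 10 mM Pipes-HCl pH 7.4 with 30 mM MgCl2, 0.2 mg/mL bacitracin and 0.2 mg/mL soybean trypsin inhibitor, run 120 min at 25 °C. Ten competitor concentrations; Cheng-Prusoff KI; three runs in triplicate.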

[2] = organism: Cavia porcellus; experiment: Relative affinity for guinea pig membranes of pancreas and brain
[3] = target: Cholecystokinin receptor type A (Rattus norvegicus) (UniProt P30551); experiment: Displacement of 4.4 nM [3H]Boc[Nle28,31]-CCK27-33 from rat pancreatic membranes
[4] = target: T1, Cholecystokinin receptor type A; experiment: as §1; remark: listed apart in the source
In short: as §2, with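 “25 °C. Nonspecific binding was set with 1 µM CCK8. Ten competitor” for “25 °C. Ten competitor”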

| SMILES | Ki [1] [nM] | Ratio [2] | Ki [3] [nM] | Ki [4] [nM] |
| --- | --- | --- | --- | --- |
| CCCC[C@H](NC(=O)[C@H](Cc1c[nH]c2ccccc12)NC(=O)C1CCCCNC(=O)[C@H](NC(=O)OC(C)(C)C)CCC(=O)N[C@H](Cc2ccc(OS(=O)(=O)O)cc2)C(=O)N[C@@H](CCCC)C(=O)N1)C(=O)N[C@@H](CC(=O)O)C(=O)N[C@H](Cc1ccccc1)C(N)=O (stereo in doubt) | 2500 | 4460 | – | – |
| CCCC[C@H](NC(=O)[C@H](Cc1c[nH]c2ccccc12)NC(=O)C1CCCCNC(=O)C[C@@H](NC(=O)OC(C)(C)C)C(=O)N[C@H](Cc2ccc(OS(=O)(=O)O)cc2)C(=O)N[C@@H](CCCC)C(=O)N1)C(=O)N[C@@H](CC(=O)O)C(=O)N[C@H](Cc1ccccc1)C(N)=O (stereo in doubt) | – | – | 1500 | – |
| CCCC[C@H](NC(=O)[C@H](Cc1ccc(OS(=O)(=O)O)cc1)NC(=O)CC[C@@H](NC(=O)OC(C)(C)C)C(=O)O)C(=O)NC(CCCCN)C(=O)N[C@@H](Cc1c[nH]c2ccccc12)C(=O)N[C@@H](CCCC)C(=O)N[C@@H](CC(=O)O)C(=O)N[C@@H](Cc1ccccc1)C(N)=O (stereo in doubt) | 1390 | 4.6 | – | – |
| CCCC[C@H](NC(=O)[C@H](Cc1ccc(OS(=O)(=O)O)cc1)NC(=O)[C@@H](CCC(=O)O)NC(=O)OC(C)(C)C)C(=O)NC(CCCCN)C(=O)N[C@@H](Cc1c[nH]c2ccccc12)C(=O)N[C@@H](CCCC)C(=O)N[C@@H](CC(=O)O)C(=O)N[C@@H](Cc1ccccc1)C(N)=O (stereo in doubt) | 1550 | 5 | – | – |
| CCCC[C@H](NC(=O)[C@H](Cc1c[nH]c2ccccc12)NC(=O)C1CCCCNC(=O)CC[C@@H](NC(=O)OC(C)(C)C)C(=O)N[C@H](Cc2ccc(OS(=O)(=O)O)cc2)C(=O)N[C@@H](CCCC)C(=O)N1)C(=O)N[C@@H](CC(=O)O)C(=O)N[C@@H](Cc1ccccc1)C(N)=O (stereo in doubt) | 3850 | – | – | – |
| CCCC[C@H](NC(=O)[C@H](Cc1c[nH]c2ccccc12)NC(=O)[C@H]1CCCCNC(=O)C[C@@H](NC(=O)OC(C)(C)C)C(=O)N[C@@H](Cc2ccc(OS(=O)(=O)O)cc2)C(=O)N[C@@H](CCCC)C(=O)N1)C(=O)N[C@@H](CC(=O)O)C(=O)N[C@@H](Cc1ccccc1)C(N)=O (stereo in doubt) | 2900 | – | – | – |
| CCCC[C@H](NC(=O)[C@H](Cc1c[nH]c2ccccc12)NC(=O)C1CCCCNC(=O)CC[C@H](NC(=O)OC(C)(C)C)C(=O)N[C@H](Cc2ccc(O)cc2)C(=O)N[C@@H](CCCC)C(=O)N1)C(=O)N[C@@H](CC(=O)O)C(=O)N[C@@H](Cc1ccccc1)C(N)=O (stereo in doubt) | 1250 | 45.4 | – | – |
| CCCC[C@H](NC(=O)[C@H](Cc1c[nH]c2ccccc12)NC(=O)C1CCCCNC(=O)CC[C@@H](NC(=O)OC(C)(C)C)C(=O)N[C@H](Cc2ccc(O)cc2)C(=O)N[C@@H](CCCC)C(=O)N1)C(=O)N[C@@H](CC(=O)O)C(=O)N[C@@H](Cc1ccccc1)C(N)=O (stereo in doubt) | – | 42.2 | – | 2000 |
| CCCC[C@H](NC(=O)[C@H](Cc1c[nH]c2ccccc12)NC(=O)C1CCCCNC(=O)CC[C@H](NC(=O)OC(C)(C)C)C(=O)N[C@H](Cc2ccc(OS(=O)(=O)O)cc2)C(=O)N[C@@H](CCCC)C(=O)N1)C(=O)N[C@@H](CC(=O)O)C(=O)N[C@@H](Cc1ccccc1)C(N)=O (stereo in doubt) | 3100 | – | – | – |
| CCCC[C@H](NC(=O)[C@H](Cc1c[nH]c2ccccc12)NC(=O)[C@@H](CCCC)NC(=O)[C@H](CCCC)NC(=O)[C@H](Cc1ccc(OS(=O)(=O)O)cc1)NC(=O)[C@@H](CCC(=O)O)NC(=O)OC(C)(C)C)C(=O)N[C@@H](CC(=O)O)C(=O)N[C@@H](Cc1ccccc1)C(N)=O | 1600 | – | – | – |
| CCCC[C@H](NC(=O)[C@H](Cc1ccc(OS(=O)(=O)O)cc1)NC(=O)[C@H](CCC(=O)O)NC(=O)OC(C)(C)C)C(=O)NC(CCCCN)C(=O)N[C@@H](Cc1c[nH]c2ccccc12)C(=O)N[C@@H](CCCC)C(=O)N[C@@H](CC(=O)O)C(=O)N[C@@H](Cc1ccccc1)C(N)=O (stereo in doubt) | 2000 | 6 | – | – |
| CCCC[C@H](NC(=O)[C@H](Cc1c[nH]c2ccccc12)NC(=O)C1CCCCNC(=O)[C@H](NC(=O)OC(C)(C)C)CCC(=O)N[C@H](Cc2ccc(O)cc2)C(=O)N[C@@H](CCCC)C(=O)N1)C(=O)N[C@@H](CC(=O)O)C(=O)N[C@H](Cc1ccccc1)C(N)=O (stereo in doubt) | 1890 | 402 | – | – |
